# Experimental data published in ChEMBL document CHEMBL4602675, “The Marine Natural Product Manzamine A Inhibits Cervical Cancer by Targeting the SIX1 Protein” (J Nat Prod, 2020).
# Target: Casein kinase II subunit alpha (Homo sapiens) (UniProt P68400)
# Assay: Potency index, ratio for inhibition activity of apigenin to test compound for inhibition of CK2alpha in human HeLa cells after 48 hrs by Western blot analysis
# Assay type: cell-based
# Method in brief: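 Cells plated at 1 × 10^6 per 100 mm dish and treated next day for 48 h with test compound (2 or 4 μM) or apigenin (10, 20 or 40 μM). RIPA lysates with protease inhibitors; equal protein loaded for SDS-PAGE, then PVDF transfer. Blocked in 5% milk/TBST (3% BSA for CK2α); anti-SIX1 or anti-CK2α 1:500, HRP secondary 1:2000; chemiluminescent detection.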
# Casein kinase II subunit alpha (Homo sapiens), sequence (P68400 whole entry, looked up): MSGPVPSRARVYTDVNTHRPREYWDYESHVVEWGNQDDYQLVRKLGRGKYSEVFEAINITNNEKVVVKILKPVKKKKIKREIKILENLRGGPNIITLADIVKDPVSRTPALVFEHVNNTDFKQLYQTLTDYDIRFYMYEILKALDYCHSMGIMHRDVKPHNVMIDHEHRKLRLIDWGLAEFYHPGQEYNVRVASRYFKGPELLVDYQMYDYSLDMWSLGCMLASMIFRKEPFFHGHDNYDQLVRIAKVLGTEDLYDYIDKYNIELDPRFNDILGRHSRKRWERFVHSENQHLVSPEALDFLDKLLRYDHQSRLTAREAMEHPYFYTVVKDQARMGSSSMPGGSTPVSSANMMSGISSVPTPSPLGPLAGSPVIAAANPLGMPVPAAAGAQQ
compound,measurement,value
O[C@]12C=C(c3nccc4c3[nH]c3ccccc34)[C@@H]3CCN(CCCC/C=C\CC1)C[C@@]31C[C@@H]3/C=C\CCCCN3[C@H]12 [MANZAMINE A],Ratio,10
